Here are results for 31 molecules from ChEMBL document CHEMBL2150978, “Phosphorodiamidates as a promising new phosphate prodrug motif for antiviral drug discovery: application to anti-HCV agents” (J Med Chem, 2011).

Usually EC50 stands for the concentration that produces a half-maximal response. What is called EC90 is the point of the concentration-response curve where the effect stands at 90%. One may read the CC50 as the concentration at which the toxic effect on the cells reaches its halfway point. A lower CC50 goes with harm at low concentration.

One data set deals with Hepatitis C virus. The experiment in a line: Antiviral activity against Hepatitis C virus subtype 1b Con1 infected in human Huh7 cells assessed as inhibition of HCV replicon-encoded Renilla luciferase reporter activity after 72 hrs by HCV replicon assay. It counts as functional, organism-based, Hepacivirus hominis. As to conditions: Con1, Huh-7, 72 h. A digest of the protocol: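 Huh7 cells stably carrying a bicistronic subgenomic genotype 1b (Con1) replicon with Renilla luciferase reporter, seeded at 2 × 10⁴ cells/well the day before. Four-fold serial dilutions in growth medium, no-drug controls on each plate; 3 days at 37 °C, 5% CO₂. Luciferase reagent 20 min, then luminescence (RLU) read; EC₅₀ derived.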

A short description of data set [1]: Cytotoxicity against human HuH7 cells after 3 days. In kind it is cell-based, Huh-7. The essentials:
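Huh7 replicon cells seeded at 2 × 10⁴ per well one day before dosing. Four-fold serial dilutions in growth medium, no-drug controls on each plate. Incubated 3 days at 37 °C, 5% CO₂. Viability read by CellTiter-Glo luminescence after 20 min with reagent.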

Turning to `CCOc1nc(N)nc2c1ncn2[C@@H]1O[C@H](CO)[C@@H](O)[C@@]1(C)O`, in the data set with Hepatitis C virus, the concentration giving a half-maximal response (EC50) worked out at 9.5 µM and the EC90 was determined as 24.5 µM. In data set [1], the CC50 at 72 h was greater than 100 µM.
Take `COC(=O)[C@H](C)NP(=O)(N[C@@H](C)C(=O)OC)OC[C@H]1O[C@@H](n2cnc3c(OC)nc(N)nc32)[C@](C)(O)[C@@H]1O` (mixture of isomers): in the data set on Hepatitis C virus, the EC50 worked out at 5.9 µM and the EC90 is greater than 10 µM. In addition, the CC50 at 72 h in data set [1] is greater than 100 µM.
On the same counts, the results for `CCOC(=O)[C@H](C)NP(=O)(N[C@@H](C)C(=O)OCC)OC[C@H]1O[C@@H](n2cnc3c(OC)nc(N)nc32)[C@](C)(O)[C@@H]1O` (mixture of isomers) are 1.2 µM, 4.1 µM and greater than 100 µM.
As for `CCCOC(=O)[C@H](C)NP(=O)(N[C@@H](C)C(=O)OCCC)OC[C@H]1O[C@@H](n2cnc3c(OC)nc(N)nc32)[C@](C)(O)[C@@H]1O` (mixture of isomers), in the data set on Hepatitis C virus, the EC50 was found to be 0.28 µM and the EC90 came to 1.2 µM. Further, the CC50 at 72 h in data set [1] is greater than 100 µM.
On the same counts, the results for `COc1nc(N)nc2c1ncn2[C@@H]1O[C@H](COP(=O)(N[C@@H](C)C(=O)OC(C)C)N[C@@H](C)C(=O)OC(C)C)[C@@H](O)[C@@]1(C)O` (mixture of isomers) are 0.49 µM, 2.1 µM and greater than 100 µM.
Take `COc1nc(N)nc2c1ncn2[C@@H]1O[C@H](COP(=O)(N[C@@H](C)C(=O)OCCC(C)(C)C)N[C@@H](C)C(=O)OCCC(C)(C)C)[C@@H](O)[C@@]1(C)O` (mixture of isomers): in the data set on Hepatitis C virus, the EC50 was 0.02 µM and the EC90 stood at 0.09 µM. In data set [1], this molecule returned a CC50 at 72 h of 71 µM.
On the same counts, the results for `COc1nc(N)nc2c1ncn2[C@@H]1O[C@H](COP(=O)(N[C@@H](C)C(=O)OC2CCC2)N[C@@H](C)C(=O)OC2CCC2)[C@@H](O)[C@@]1(C)O` (mixture of isomers) are 0.32 µM, 0.8 µM and greater than 100 µM.
As to `COc1nc(N)nc2c1ncn2[C@@H]1O[C@H](COP(=O)(N[C@@H](C)C(=O)OC2CCCCC2)N[C@@H](C)C(=O)OC2CCCCC2)[C@@H](O)[C@@]1(C)O` (mixture of isomers), in the data set on Hepatitis C virus, the EC50 amounted to 0.05 µM and the EC90 stood at 0.19 µM. In addition, in data set [1], the CC50 at 72 h is greater than 100 µM.
Turning to `COc1nc(N)nc2c1ncn2[C@@H]1O[C@H](COP(=O)(N[C@@H](C)C(=O)OCc2ccccc2)N[C@@H](C)C(=O)OCc2ccccc2)[C@@H](O)[C@@]1(C)O` (mixture of isomers), in the data set on Hepatitis C virus, the EC50 came to 0.49 µM and the EC90 is 1.6 µM. In addition, the CC50 at 72 h in data set [1] is greater than 100 µM.
On to `COc1nc(N)nc2c1ncn2[C@@H]1O[C@H](COP(=O)(N[C@@H](C)C(=O)O[C@@H](C)c2ccccc2)N[C@@H](C)C(=O)O[C@@H](C)c2ccccc2)[C@@H](O)[C@@]1(C)O` (mixture of isomers), for which, in the data set with Hepatitis C virus, the EC50 was 0.49 µM and the 90% effect concentration (EC90) came to 1.7 µM. In addition, the CC50 at 72 h in data set [1] was 88 µM.
On the same counts, the results for `COc1nc(N)nc2c1ncn2[C@@H]1O[C@H](COP(=O)(N[C@@H](C)C(=O)OCc2ccc(F)cc2F)N[C@@H](C)C(=O)OCc2ccc(F)cc2F)[C@@H](O)[C@@]1(C)O` (mixture of isomers) are 0.26 µM, 1.07 µM and 54 µM.
Regarding `COc1nc(N)nc2c1ncn2[C@@H]1O[C@H](COP(=O)(N[C@@H](C)C(=O)OC2CCCCO2)N[C@@H](C)C(=O)OC2CCCCO2)[C@@H](O)[C@@]1(C)O` (mixture of isomers), in the data set with Hepatitis C virus, the EC50 came out at 13.3 µM and the EC90 came out at 29.3 µM. The CC50 at 72 h in data set [1] is greater than 100 µM.
For the molecule `COc1nc(N)nc2c1ncn2[C@@H]1O[C@H](COP(=O)(N[C@@H](C)C(=O)OCC(C)C)N[C@@H](C)C(=O)OCC(C)C)[C@@H](O)[C@@]1(C)O` (mixture of isomers), in the data set with Hepatitis C virus, the EC50 stood at 0.07 µM and the EC90 turned out to be 0.26 µM. The molecule also returned a CC50 at 72 h in data set [1] greater than 100 µM.
In the case of `COc1nc(N)nc2c1ncn2[C@@H]1O[C@H](COP(=O)(N[C@@H](C)C(=O)OCC2CC2)N[C@@H](C)C(=O)OCC2CC2)[C@@H](O)[C@@]1(C)O` (mixture of isomers), in the data set with Hepatitis C virus, the EC50 was 0.21 µM and the EC90 stood at 0.66 µM. This molecule also showed a CC50 at 72 h in data set [1] greater than 100 µM.
On the same counts, the results for `COC(=O)C[C@H](NP(=O)(N[C@@H](CC(=O)OC)C(=O)OC)OC[C@H]1O[C@@H](n2cnc3c(OC)nc(N)nc32)[C@](C)(O)[C@@H]1O)C(=O)OC` (mixture of isomers) are 10.2 µM, greater than 40 µM and greater than 100 µM.
With `COc1nc(N)nc2c1ncn2[C@@H]1O[C@H](COP(=O)(N[C@@H](CC(=O)OCc2ccccc2)C(=O)OCc2ccccc2)N[C@@H](CC(=O)OCc2ccccc2)C(=O)OCc2ccccc2)[C@@H](O)[C@@]1(C)O` (mixture of isomers), in the data set on Hepatitis C virus, the EC50 worked out at 0.61 µM and the EC90 was 1.9 µM. Besides, in data set [1], the CC50 at 72 h is greater than 100 µM.
Take `COc1nc(N)nc2c1ncn2[C@@H]1O[C@H](COP(=O)(NCC(=O)OCc2ccccc2)NCC(=O)OCc2ccccc2)[C@@H](O)[C@@]1(C)O` (mixture of isomers): in the data set with Hepatitis C virus, the EC50 came out at 0.6 µM and the EC90 came to 1.8 µM. The molecule further registered a CC50 at 72 h in data set [1] greater than 100 µM.
In the case of `COc1nc(N)nc2c1ncn2[C@@H]1O[C@H](COP(=O)(NCC(=O)OCC(C)(C)C)NCC(=O)OCC(C)(C)C)[C@@H](O)[C@@]1(C)O` (mixture of isomers), in the data set on Hepatitis C virus, the EC50 came to 0.13 µM and the EC90 turned out to be 0.6 µM. In addition, the CC50 at 72 h in data set [1] was greater than 100 µM.
On the same counts, the results for `COc1nc(N)nc2c1ncn2[C@@H]1O[C@H](COP(=O)(N[C@@H](CC(C)C)C(=O)OC2CCCCC2)N[C@@H](CC(C)C)C(=O)OC2CCCCC2)[C@@H](O)[C@@]1(C)O` (mixture of isomers) are 0.45 µM, 2 µM and 20 µM.
On the same counts, the results for `COc1nc(N)nc2c1ncn2[C@@H]1O[C@H](COP(=O)(N[C@@H](CC(C)C)C(=O)OCc2ccccc2)N[C@@H](CC(C)C)C(=O)OCc2ccccc2)[C@@H](O)[C@@]1(C)O` (mixture of isomers) are 0.38 µM, 1.31 µM and 39 µM.
Consider `COc1nc(N)nc2c1ncn2[C@@H]1O[C@H](COP(=O)(N[C@@H](CC(C)C)C(=O)OCC(C)(C)C)N[C@@H](CC(C)C)C(=O)OCC(C)(C)C)[C@@H](O)[C@@]1(C)O` (mixture of isomers), for which, in the data set on Hepatitis C virus, the EC50 is 0.47 µM and the concentration for an effect of 90% (EC90) was determined as 2.4 µM. The CC50 at 72 h in data set [1] came out at 27 µM.
In the case of `CC[C@H](C)[C@H](NP(=O)(N[C@H](C(=O)OC)[C@@H](C)CC)OC[C@H]1O[C@@H](n2cnc3c(OC)nc(N)nc32)[C@](C)(O)[C@@H]1O)C(=O)OC` (mixture of isomers), in the data set with Hepatitis C virus, the EC50 is 5.17 µM and the EC90 amounted to 29.5 µM. The same molecule registered a CC50 at 72 h in data set [1] greater than 100 µM.
As for `CC[C@H](C)[C@H](NP(=O)(N[C@H](C(=O)OCc1ccccc1)[C@@H](C)CC)OC[C@H]1O[C@@H](n2cnc3c(OC)nc(N)nc32)[C@](C)(O)[C@@H]1O)C(=O)OCc1ccccc1` (mixture of isomers), in the data set on Hepatitis C virus, the EC50 came out at 0.4 µM and the EC90 was found to be 1.56 µM. In data set [1], this molecule had a CC50 at 72 h of 24 µM.
On the same counts, the results for `CC[C@H](C)[C@H](NP(=O)(N[C@H](C(=O)OCC(C)(C)C)[C@@H](C)CC)OC[C@H]1O[C@@H](n2cnc3c(OC)nc(N)nc32)[C@](C)(O)[C@@H]1O)C(=O)OCC(C)(C)C` (mixture of isomers) are 2.9 µM, 6.3 µM and 15 µM.
On the same counts, the results for `COc1nc(N)nc2c1ncn2[C@@H]1O[C@H](COP(=O)(N[C@@H](CCSC)C(=O)OC2CCCCC2)N[C@@H](CCSC)C(=O)OC2CCCCC2)[C@@H](O)[C@@]1(C)O` (mixture of isomers) are 0.6 µM, 2.6 µM and 51 µM.
In the case of `COc1nc(N)nc2c1ncn2[C@@H]1O[C@H](COP(=O)(N[C@@H](CCSC)C(=O)OCc2ccccc2)N[C@@H](CCSC)C(=O)OCc2ccccc2)[C@@H](O)[C@@]1(C)O` (mixture of isomers), in the data set on Hepatitis C virus, the EC50 was 0.25 µM and the EC90 turned out to be 0.77 µM. In addition, in data set [1], the CC50 at 72 h is greater than 100 µM.
Take `COc1nc(N)nc2c1ncn2[C@@H]1O[C@H](COP(=O)(N[C@@H](CCSC)C(=O)OCC(C)(C)C)N[C@@H](CCSC)C(=O)OCC(C)(C)C)[C@@H](O)[C@@]1(C)O` (mixture of isomers): in the data set on Hepatitis C virus, the EC50 stood at 2.22 µM and the concentration for an effect of 90% (EC90) came out at 5 µM. The molecule also had a CC50 at 72 h in data set [1] greater than 100 µM.
Consider `COc1nc(N)nc2c1ncn2[C@@H]1O[C@H](COP(=O)(N[C@@H](Cc2ccccc2)C(=O)OC2CCCCC2)N[C@@H](Cc2ccccc2)C(=O)OC2CCCCC2)[C@@H](O)[C@@]1(C)O` (mixture of isomers), for which, in the data set on Hepatitis C virus, the EC50 came out at 0.5 µM and the EC90 was found to be 2 µM. This molecule displayed a CC50 at 72 h in data set [1] of 25 µM.
With `COc1nc(N)nc2c1ncn2[C@@H]1O[C@H](COP(=O)(N[C@@H](Cc2ccccc2)C(=O)OCc2ccccc2)N[C@@H](Cc2ccccc2)C(=O)OCc2ccccc2)[C@@H](O)[C@@]1(C)O` (mixture of isomers), in the data set on Hepatitis C virus, the EC50 was 0.32 µM and the EC90 was 1.35 µM. This molecule registered a CC50 at 72 h in data set [1] of 67 µM.
For `COc1nc(N)nc2c1ncn2[C@@H]1O[C@H](COP(=O)(N[C@@H](Cc2ccccc2)C(=O)OCC(C)(C)C)N[C@@H](Cc2ccccc2)C(=O)OCC(C)(C)C)[C@@H](O)[C@@]1(C)O` (mixture of isomers), in the data set on Hepatitis C virus, the EC50 worked out at 0.05 µM and the EC90 came to 0.21 µM. The molecule further registered a CC50 at 72 h in data set [1] of 24 µM.
Consider `COc1nc(N)nc2c1ncn2[C@@H]1O[C@H](COP(=O)(N2CCC[C@H]2C(=O)OCc2ccccc2)N2CCC[C@H]2C(=O)OCc2ccccc2)[C@@H](O)[C@@]1(C)O` (mixture of isomers), for which, in the data set on Hepatitis C virus, the EC50 came out at 0.52 µM and the EC90 worked out at 1.8 µM. The same molecule came in with a CC50 at 72 h in data set [1] greater than 100 µM.
